This passage reports IC50 results from ChEMBL document CHEMBL1275275, “Preparation of new polycyclic compounds derived from benzofurans and furochromones. An approach to novel 1,2,3-thia-, and selena-diazolofurochromones of anticipated antitumor activities” (Eur J Med Chem, 2010).

Assay type in all cases: functional, cell-based; call rule not given here
In one experiment the test system is MCF7. Description: Antitumor activity against human MCF7 cells. In a few lines:
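Human MCF-7 breast carcinoma cells treated in vitro across a range of drug concentrations. Surviving fraction plotted against concentration to give survival curves. IC50 (µg/ml), the dose that reduces survival to 50%, read from these curves. Doxorubicin served as reference drug.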

The next experiment deals with HCT-116. Description: Antitumor activity against human HCT116 cells. In a few lines:
(§1)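 In vitro cytotoxicity against human carcinoma cell lines. Surviving fraction was plotted against drug concentration to give survival curves. IC50 was read from these curves as the dose reducing survival to 50%, in µg/ml.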

For a further experiment, the system named is HeLa. Put plainly: Antitumor activity against human HeLa cells. An outline of the steps:
as §1

The subject of a further experiment is HepG2. Put plainly: Antitumor activity against human HepG2 cells. In a few lines:
as §1

Setting [1] is: Homo sapiens, MCF7, read-out: IC50.

Molecules are shown by their SMILES. Values after ≈ are worked out from the molar mass of the structure shown.

As usually defined, the IC50 is the concentration that gives 50% inhibition. Take `COc1c2c(cc3occc13)OC1(CCCCC1)C/C2=N\NC(N)=O`: the concentration for half-maximal inhibition (IC50) in the experiment with MCF7 (setting [1]) came to 14 µg/mL (≈ 40.8 µM).
As to `COc1c2c(cc3occc13)OC1(CCCCC1)c1[se]nnc1-2`, the IC50 is 16.5 µg/mL (≈ 44 µM) in the experiment with MCF7 (setting [1]), 3.89 µg/mL (≈ 10.4 µM) in the experiment on HCT-116, 7.24 µg/mL (≈ 19.3 µM) in the experiment on HeLa and 14.6 µg/mL (≈ 38.9 µM) in the experiment with HepG2.
For `COc1c(C(/C=C(\C)N2CCCC2)=C2C(=O)c3ccccc3C2=O)c(O)cc2occc12`, the half-maximal inhibitory concentration (IC50) in the experiment with MCF7 (setting [1]) is 15.5 µg/mL (≈ 36.1 µM).
As for `CCC1(C)Oc2c(c(OC)c3ccoc3c2OC)-c2nn[se]c21` (stereo not drawn), the IC50 amounted to 12.7 µg/mL (≈ 33.5 µM) in the experiment with MCF7 (setting [1]), 8.92 µg/mL (≈ 23.5 µM) in the experiment with HCT-116, 6.02 µg/mL (≈ 15.9 µM) in the experiment on HeLa and 9.53 µg/mL (≈ 25.1 µM) with HepG2.
Regarding `COc1c(C(/C=C(\C)N2CCCC2)=C2C(=O)c3ccccc3C2=O)c(O)c(OC)c2occc12`, the concentration for half-maximal inhibition (IC50) in the experiment with MCF7 (setting [1]) amounted to 13.2 µg/mL (≈ 28.7 µM).
On to `COc1cccc2c1C(=O)c1c(O)c3c(c(O)c1C2=O)C[C@@](O)(C(=O)CO)C[C@@H]3O[C@H]1C[C@H](N)[C@H](O)[C@H](C)O1` [DOXORUBICIN], for which the half-maximal inhibitory concentration (IC50) in the experiment on HCT-116 was 3.73 µg/mL (≈ 6.86 µM); with HeLa, 4.19 µg/mL (≈ 7.71 µM); in the experiment on HepG2, 3.73 µg/mL (≈ 6.86 µM).
As for `COc1c2c(cc3occc13)OC1(CCCCC1)c1snnc1-2`, the concentration for half-maximal inhibition (IC50) in the experiment on MCF7 (setting [1]) worked out at 15.9 µg/mL (≈ 48.4 µM).
As to `COc1c2c(c(OC)c3occc13)OC1(CCCCC1)c1[se]nnc1-2`, the half-maximal inhibitory concentration (IC50) in the experiment with MCF7 (setting [1]) was 15 µg/mL (≈ 37 µM); in the experiment on HCT-116, 4.19 µg/mL (≈ 10.3 µM); in the experiment on HeLa, 5.57 µg/mL (≈ 13.7 µM); with HepG2, 9.53 µg/mL (≈ 23.5 µM).
Consider `CCC1(C)C/C(=N\NC(N)=O)c2c(c(OC)c3occc3c2OC)O1` (stereo not drawn), for which the IC50 in the experiment with MCF7 (setting [1]) was 13.9 µg/mL (≈ 40 µM).
For `COc1c2c(c(OC)c3occc13)OC(C)(C)C/C2=N\NC(N)=O`, in the experiment on MCF7 (setting [1]), the IC50 was found to be 20.8 µg/mL (≈ 62.4 µM).
For `COc1c2occc2c(OC)c2c(C=C(C)N3CCCC3)c(C#N)c(=N)oc12`, the 50% inhibitory concentration (IC50) came to 8.61 µg/mL (≈ 22.7 µM) with MCF7 (setting [1]), 4.8 µg/mL (≈ 12.7 µM) in the experiment on HCT-116, 5.11 µg/mL (≈ 13.5 µM) with HeLa and 10.9 µg/mL (≈ 28.7 µM) with HepG2.
Taken in the same sequence, the figures for `COc1c2c(c(OC)c3occc13)OC(C)(C)c1[se]nnc1-2` were 15.8 µg/mL (≈ 43.3 µM), 4.65 µg/mL (≈ 12.7 µM), 4.35 µg/mL (≈ 11.9 µM) and 15.9 µg/mL (≈ 43.5 µM).
Taken in the same sequence, the figures for `COc1c2c(c(OC)c3occc13)OC1(CCCCC1)C/C2=N\NC(N)=O` were 10.6 µg/mL (≈ 28.4 µM), 4.04 µg/mL (≈ 10.8 µM), 4.19 µg/mL (≈ 11.2 µM) and 8.61 µg/mL (≈ 23.1 µM).
With `COc1c2occc2c(OC)c2c(C=C(C)N3CCCCC3)c(C#N)c(=N)oc12`, the half-maximal inhibitory concentration (IC50) entry is “Not Active” in the experiment with MCF7 (mcf7), 4.34 µg/mL (≈ 11 µM) with HCT-116, 4.8 µg/mL (≈ 12.2 µM) with HeLa and 8.46 µg/mL (≈ 21.5 µM) in the experiment with HepG2.
With `COc1c2c(cc3occc13)OC(C)(C)C/C2=N\NC(N)=O`, the IC50 in the experiment with MCF7 (setting [1]) is 10.9 µg/mL (≈ 35.9 µM).
With `COc1c2c(c(OC)c3occc13)OC1(CCCCC1)c1snnc1-2`, in the experiment on MCF7 (setting [1]), the half-maximal inhibitory concentration (IC50) came to 14.9 µg/mL (≈ 41.6 µM).
In the case of `COc1c2c(cc3occc13)OC(C)(C)c1[se]nnc1-2`, the concentration for half-maximal inhibition (IC50) worked out at 5.56 µg/mL (≈ 16.6 µM) in the experiment with MCF7 (setting [1]), 4.8 µg/mL (≈ 14.3 µM) with HCT-116, 6.02 µg/mL (≈ 18 µM) in the experiment with HeLa and 11.5 µg/mL (≈ 34.3 µM) in the experiment on HepG2.
